Laboratory results taken from ChEMBL document CHEMBL1141420, “Towards a new generation of potential antipsychotic agents combining D2 and 5-HT1A receptor activities” (J Med Chem, 2007).
Active and inactive are the calls of the source. No cut-off for these calls is given here.

Assays:
[1] = target: T1, 5-hydroxytryptamine receptor 1A (Homo sapiens) (UniProt P08908); assay: Agonist activity at human 5HT1A receptor in HeLa cells assessed as stimulation of [35S]GTPgammaS binding relative to serotonin; assay type: functional, cell-based
T1 sequence (whole entry): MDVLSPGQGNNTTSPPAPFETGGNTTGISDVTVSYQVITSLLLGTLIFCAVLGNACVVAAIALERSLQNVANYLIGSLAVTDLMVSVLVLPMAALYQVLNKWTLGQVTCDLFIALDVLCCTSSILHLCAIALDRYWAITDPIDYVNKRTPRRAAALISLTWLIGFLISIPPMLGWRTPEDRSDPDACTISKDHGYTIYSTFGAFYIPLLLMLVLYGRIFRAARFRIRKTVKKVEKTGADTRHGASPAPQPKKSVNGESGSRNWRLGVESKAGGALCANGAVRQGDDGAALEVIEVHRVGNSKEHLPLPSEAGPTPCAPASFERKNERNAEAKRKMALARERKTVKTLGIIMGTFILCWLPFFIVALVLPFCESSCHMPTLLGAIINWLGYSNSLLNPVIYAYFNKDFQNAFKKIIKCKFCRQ
In short: (§1)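 Membranes from HeLa cells expressing human 5-HT1A, prepared by homogenisation and 40 000 g spins in Hepes/EDTA, incubated with compound 1 h at 30 °C. [35S]GTPγS added at 0.1 nM final, then 30 min at 30 °C. Filtration and scintillation counting. Six concentrations from 10^-10 to 10^-5 M, triplicate, three experiments.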

[2] = target: 5-hydroxytryptamine receptor 2A (Rattus norvegicus, UniProt P14842); assay: Displacement of [3H]ketanserin from rat cortex 5HT2A receptor
Sequence of 5-hydroxytryptamine receptor 2A (P14842 whole entry): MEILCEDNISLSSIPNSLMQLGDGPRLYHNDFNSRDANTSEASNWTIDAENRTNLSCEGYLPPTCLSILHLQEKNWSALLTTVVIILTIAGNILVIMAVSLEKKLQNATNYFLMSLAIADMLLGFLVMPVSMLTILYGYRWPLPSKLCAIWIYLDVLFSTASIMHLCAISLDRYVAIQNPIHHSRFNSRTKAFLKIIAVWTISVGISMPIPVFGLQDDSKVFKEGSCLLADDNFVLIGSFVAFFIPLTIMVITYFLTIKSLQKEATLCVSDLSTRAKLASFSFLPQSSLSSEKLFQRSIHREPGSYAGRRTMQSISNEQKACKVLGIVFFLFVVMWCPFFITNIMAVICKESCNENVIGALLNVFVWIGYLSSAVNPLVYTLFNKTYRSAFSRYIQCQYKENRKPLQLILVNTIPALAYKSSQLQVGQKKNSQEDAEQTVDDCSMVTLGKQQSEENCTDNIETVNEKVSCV

[3] = target: D(2) dopamine receptor (Rattus norvegicus, UniProt P61169); assay: Displacement of [3H]YM-09151-2 from rat striatum D2 receptor
Sequence of D(2) dopamine receptor (P61169 whole entry): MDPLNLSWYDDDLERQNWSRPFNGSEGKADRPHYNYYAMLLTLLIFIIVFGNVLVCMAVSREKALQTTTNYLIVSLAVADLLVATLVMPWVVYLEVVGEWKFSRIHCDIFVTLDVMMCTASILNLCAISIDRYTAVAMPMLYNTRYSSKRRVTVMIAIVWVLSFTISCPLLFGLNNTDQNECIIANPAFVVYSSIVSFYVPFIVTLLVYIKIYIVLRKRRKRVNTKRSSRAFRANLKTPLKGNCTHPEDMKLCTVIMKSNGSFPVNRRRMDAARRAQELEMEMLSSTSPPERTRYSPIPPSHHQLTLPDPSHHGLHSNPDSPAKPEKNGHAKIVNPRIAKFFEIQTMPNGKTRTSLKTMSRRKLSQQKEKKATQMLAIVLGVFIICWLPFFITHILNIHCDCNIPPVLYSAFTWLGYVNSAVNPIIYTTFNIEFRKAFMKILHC

[4] = target: T2, 5-hydroxytryptamine receptor 1A (Homo sapiens, UniProt P08908); assay: Agonist activity at human 5HT1A receptor in HeLa cells assessed as stimulation of [35S]GTP-gamma-S binding; assay type: functional, cell-based; in short: as §1
T2 sequence (P08908 whole entry): T1 sequence (whole entry)

[5] = target: T3, 5-hydroxytryptamine receptor 1A (Rattus norvegicus, UniProt P19327); assay: Displacement of [3H]OH-DPAT from rat cortex 5HT1A receptor
T3 sequence (P19327 whole entry): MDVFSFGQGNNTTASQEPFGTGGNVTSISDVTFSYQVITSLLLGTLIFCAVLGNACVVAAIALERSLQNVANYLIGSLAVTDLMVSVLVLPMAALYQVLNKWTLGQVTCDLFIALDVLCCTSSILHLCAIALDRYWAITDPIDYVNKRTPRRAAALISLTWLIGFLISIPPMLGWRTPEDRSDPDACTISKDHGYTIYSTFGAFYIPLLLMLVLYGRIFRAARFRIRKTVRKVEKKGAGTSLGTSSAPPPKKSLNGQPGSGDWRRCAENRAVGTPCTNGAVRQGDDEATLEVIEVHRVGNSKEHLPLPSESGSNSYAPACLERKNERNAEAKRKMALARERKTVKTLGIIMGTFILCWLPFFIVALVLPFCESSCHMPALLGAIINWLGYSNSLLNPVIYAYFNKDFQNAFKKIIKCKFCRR

[6] = system: Rattus norvegicus; assay: Induction of catalepsy in ip dosed rat after 60 min by crossed-leg position test; assay type: functional; details: 1 h
In short: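 Rats dosed i.p. (10 mL/kg; doses as free base), seven per dose. From 60 min, hind limbs crossed over the ipsilateral forelimbs and time held recorded, up to 30 s. Repeated at 3 and 6 min and the three trials averaged. Incidence taken as catalepsy lasting 30 s.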

[7] = system: Rattus norvegicus; assay: Normalizing effect on methylphenidate-induced behaviours in ip dosed rat after 30 min; assay type: functional; details: for ED50: 0.5 h
In short: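 Rats given methylphenidate 40 mg/kg i.p. plus compound i.p. (10 mL/kg; doses as free base), seven per dose. Over 10 min starting 30 min after injection, locomotion, rearing, sniffing, gnawing and licking scored in 10 s observations repeated 10 times. Normalization judged against saline and methylphenidate controls.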

[8] = system: Rattus norvegicus; assay: Induction of flat body posture in ip dosed rat after 15 min; assay type: functional; details: 0.25 h
In short: (§2)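 Rats given compound i.p. (10 mL/kg; doses as free base), five per dose, observed individually for 10 min from 15 min post-injection. LLR scored present if uninterrupted for ≥3 s, in 10 cycles; response was ≥1 positive score. FBP scored present only if seen over the whole period.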

[9] = system: Rattus norvegicus; assay: Induction of lower lip retraction in ip dosed rat after 15 min; assay type: functional; details: 0.25 h; in short: as §2
[10] = system: Rattus norvegicus; assay: Ratio of ED50 for catalepsy induction to ED50 for normalization in ip dosed rat; assay type: functional
[11] = system: Rattus norvegicus; assay: Ratio of ED50 for LLR induction to ED50 for normalization in ip dosed rat; assay type: functional
[12] = system: Rattus norvegicus; assay: Induction of forepaw treading in rat at 40 mg/kg, ip; assay type: functional, organism-based; set-up: dose 40 mg/kg
[13] = target: D(2) dopamine receptor (Rattus norvegicus) (UniProt P61169)
Sequence of D(2) dopamine receptor (Rattus norvegicus) (P61169 whole entry): as the sequence (P61169 whole entry) above

Structure (SMILES) | Emax [1] [%] | Ki [2] [nM] | Ki [3] [nM] | EC50 [4] [nM] | Ki [5] [nM] | ED50 [6] [mg/kg] | ED50 [7] [mg/kg] | ED50 [8] [mg/kg] | ED50 [9] [mg/kg] | Ratio ED50 [10] | Ratio ED50 [11] | Activity [12] | pKb [13] | Activity [7]
CC(C)Oc1ccccc1OCCNCc1cccc(C2CCCC2)c1 | 71.2 | 302 | 0.562 | 195 | 16.6 |  |  |  |  |  |  |  |  | 
CC(C)Oc1ccccc1OCCNCc1cccc(C2CC2)c1 |  | 110 | 0.603 | > 10000 | 61.7 |  |  |  |  |  |  |  |  | 
Fc1ccc(-c2cncc(CNC[C@H]3CCc4ccccc4O3)c2)cc1 [SARIZOTAN] | 66.5 | 2140 | 19.1 | 77.6 | 2.24 |  |  |  |  |  |  |  |  | 
CC(C)Oc1ccccc1OCCNCc1cccc(C2=CCCC2)c1 | 54 | 646 | 0.501 | 69.2 | 29.5 |  |  |  |  |  |  |  |  | 
O=c1[nH]c2cccc(N3CCN(Cc4cccc(-c5ccccc5)c4)CC3)c2o1 [BIFEPRUNOX] | 60.8 | 3310 | 1.55 | 324 | 64.6 |  |  |  |  |  |  |  |  | 
CCCN(CCC)C1CCc2cccc(O)c2C1 (stereo unspecified) [8-OH-DPAT] | 82 |  |  |  |  | > 10 | > 10 | 0.28 | 0.09 |  |  |  |  | 
CC1(C)Cc2cccc(OCCNCc3cccc(C4=CCCC4)c3)c2O1 | 85.6 |  | 0.417 | 10 | 5.75 | > 40 | 1.1 | 32 | 8.3 | >36 | 7.5 | inactive | 8.29 | 
C1=C(c2cccc(CNCCOc3cccc4c3OCO4)c2)CCC1 | 70.7 |  | 2.57 | 135 | 20.9 |  |  |  |  |  |  |  |  | 
O=C(CCCN1CCC(O)(c2ccc(Cl)cc2)CC1)c1ccc(F)cc1 [HALOPERIDOL] |  |  |  |  |  | 0.3 | 0.31 |  |  |  |  |  |  | 
CC1(C)Oc2cccc(OCCNCc3cccc(C4=CCCC4)c3)c2O1 | 90.6 |  | 1.23 | 24.5 | 9.55 |  |  |  |  |  |  |  |  | Active
CC1(C)Cc2cccc(OCCNCc3cncc(C4=CCCC4)c3)c2O1 | 72.4 |  | 0.275 | 2.88 | 0.955 | > 40 | 0.29 | 4.7 | 1.8 | >137 | 6.2 | inactive | 9.29 | 
CC(C)Oc1ccccc1OCCNCc1cccc(-c2ccsc2)c1 | 47.7 | 347 | 0.275 | 67.6 | 34.7 |  |  |  |  |  |  |  |  | 
CC(C)Oc1ccccc1OCCNCc1cccc(C2=CCCCC2)c1 | 69.8 | 191 | 1.55 | 46.8 | 12.3 |  |  |  |  |  |  |  |  | 
Fc1ccc(-c2cncc(CN3CCN(c4cccc5c4OCCO5)CC3)c2)cc1 [ADOPRAZINE] | 45.3 | 724 |  | 5.89 | 2.29 | > 40 | 1.4 | 1.7 | 0.32 |  |  |  | 7.81 | 
C1=C(c2cccc(CNCCOc3cccc4c3OCCO4)c2)CCC1 | 68.9 |  | 0.776 | 6.46 | 1.7 |  |  |  |  |  |  |  |  | Active
CCC1(C)Cc2cccc(OCCNCc3cccc(C4=CCCC4)c3)c2O1 (stereo unspecified) | 77.7 |  | 11.5 | 32.4 | 5.5 |  |  |  |  |  |  |  |  | Active
CC(C)Oc1ccccc1OCCNCc1cccc(-c2cccs2)c1 |  | 562 | 0.562 | > 10000 | 46.8 |  |  |  |  |  |  |  |  | 
CC(C)Oc1ccccc1OCCNCc1cccc(C2=CCCCCC2)c1 | 86.5 | 1050 | 3.09 | 1550 | 22.9 |  |  |  |  |  |  |  |  | 
CC1(C)COc2c(OCCNCc3cccc(C4=CCCC4)c3)cccc21 | 72.4 |  | 0.813 | 112 | 42.7 |  |  |  |  |  |  |  |  | Active
C1=C(c2cccc(CNCCOc3cccc4c3OC3(CC3)C4)c2)CCC1 | 93.8 |  | 1.12 | 33.9 | 6.17 |  |  |  |  |  |  |  |  | Active
CC(C)Oc1ccccc1OCCNCc1cccc(-c2ccco2)c1 |  | 372 | 0.339 | > 10000 | 67.6 |  |  |  |  |  |  |  |  | 
CC(C)Oc1ccccc1OCCNCc1cccc(-c2ccccc2)c1 | 73.9 | 724 | 0.195 | 1410 | 26.3 |  |  |  |  |  |  |  |  | 
C1=C(c2cncc(CNCCOc3cccc4c3OC3(CC3)C4)c2)CCC1 | 78.5 |  | 0.447 | 2.63 | 3.63 |  |  |  |  |  |  |  |  | Active
